Arbovirus inh = antivirals against arbovirus infection; inhibition, % at 10 µM; arbovirus infection cell-based antiviral screen; 200,000 tested, 0.37% active; in the data active = inhibition above about 30%
ABCG2 block = inhibitors of human ABCG2 transporter, ABCB1 counter-screen | Q9UNQ0 | IgMXP3 cells, JC-1 efflux, flow cytometry | 190,000 tested, 0.1% active | AID 1325 | inhibition, % at 6.6 µM;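 active = inhibition above 80%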
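Read-out basis: Efflux inhibition in percent versus controls | Test system: ABCG2 IgMXP3 and barcoded ABCB1 CCRF-Adr cell mix | Quantity: 3 million cells/mL in well | Schedule: 10 min at 25 °C | Control set: Nicardipine as high control, DMSO as low control | Reagent: JC-1 as fluorescent efflux pump substrate | Signal: Flow cytometry of retained JC-1 fluorescence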
HSV replic up = increases HSV replication in cells | 220,000 tested, 0.005% active | maximum fold increase | HSV replication augmentation in cells, fold increase; in the data active = maximum fold increase above about 1.5; inconclusive = no clear call, values can overlap the other calls; tested in PC3 cells
Furin inh = human furin inhibition. purified furin, fluorogenic substrate cleavage. inhibition, % at 20 µM or 30 µM. AID 463115. 220,000 tested, 0.061% active. P09958; in the data active = inhibition above about 25%
ABCB1 block = inhibitors of human ABCB1 transporter, ABCG2 counter-screen; P08183; CCRF-Adr cells, JC-1 efflux, flow cytometry; inhibition, % at 6.6 µM; 190,000 tested, 0.067% active; AID 1326; in the data active = inhibition above about 40%;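 also: higher value means more JC-1 retained so stronger ABCB1 efflux block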
Target sequence (P08183 whole entry, looked up): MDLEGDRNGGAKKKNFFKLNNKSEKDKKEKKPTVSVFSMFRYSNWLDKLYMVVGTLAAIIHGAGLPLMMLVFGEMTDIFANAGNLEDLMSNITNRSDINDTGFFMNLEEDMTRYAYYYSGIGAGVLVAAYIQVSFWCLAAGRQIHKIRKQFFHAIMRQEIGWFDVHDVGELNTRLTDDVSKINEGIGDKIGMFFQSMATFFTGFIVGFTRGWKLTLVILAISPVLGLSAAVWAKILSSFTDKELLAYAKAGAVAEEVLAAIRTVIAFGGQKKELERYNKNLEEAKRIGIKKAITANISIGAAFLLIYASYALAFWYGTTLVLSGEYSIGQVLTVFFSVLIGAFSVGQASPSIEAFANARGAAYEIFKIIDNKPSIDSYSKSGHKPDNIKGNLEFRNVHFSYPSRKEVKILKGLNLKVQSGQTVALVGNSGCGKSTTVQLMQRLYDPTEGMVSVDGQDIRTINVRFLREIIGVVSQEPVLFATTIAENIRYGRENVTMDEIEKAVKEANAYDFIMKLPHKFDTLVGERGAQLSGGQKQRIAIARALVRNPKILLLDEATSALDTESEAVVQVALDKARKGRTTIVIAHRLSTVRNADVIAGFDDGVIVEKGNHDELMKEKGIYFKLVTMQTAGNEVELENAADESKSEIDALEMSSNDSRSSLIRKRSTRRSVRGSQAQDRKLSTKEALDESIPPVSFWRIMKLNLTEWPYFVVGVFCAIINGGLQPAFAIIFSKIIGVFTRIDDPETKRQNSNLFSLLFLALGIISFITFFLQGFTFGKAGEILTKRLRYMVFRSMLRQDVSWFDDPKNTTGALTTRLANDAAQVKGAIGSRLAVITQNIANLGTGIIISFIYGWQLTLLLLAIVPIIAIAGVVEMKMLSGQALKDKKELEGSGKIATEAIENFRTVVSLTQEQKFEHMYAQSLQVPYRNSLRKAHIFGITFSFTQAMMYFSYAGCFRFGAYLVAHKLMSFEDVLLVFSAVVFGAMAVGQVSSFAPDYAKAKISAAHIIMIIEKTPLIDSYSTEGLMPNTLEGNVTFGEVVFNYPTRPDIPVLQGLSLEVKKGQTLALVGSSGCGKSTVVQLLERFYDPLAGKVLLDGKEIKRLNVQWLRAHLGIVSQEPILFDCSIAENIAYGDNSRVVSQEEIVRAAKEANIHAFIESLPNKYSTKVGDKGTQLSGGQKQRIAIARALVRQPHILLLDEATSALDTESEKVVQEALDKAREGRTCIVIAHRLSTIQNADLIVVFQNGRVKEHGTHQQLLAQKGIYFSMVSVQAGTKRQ
NCF1 inh = blocks human p47phox regulatory protein of NADPH oxidases. inhibition, % at 24.7 µM. p47phox/p22phox peptide binding, fluorescence polarization, 2 h. AID 1274. P14598. 220,000 tested, 0.53% active;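 active = inhibition above about 30%, limit read from the data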
ABCB1 confirm = confirmation of human ABCB1 transporter inhibitors, ABCG2 counter-screen | shares compounds with ABCG2 block | CCRF-Adr cells, JC-1 efflux, flow cytometry | inhibition, % at 6.6 µM | 270 tested, 7% active;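 active = inhibition of pump activity above 50%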
ABCG2 single pt = confirmation of human ABCG2 transporter inhibitors, ABCB1 counter-screen | shares compounds with ABCG2 block | IgMXP3 cells, JC-1 efflux, flow cytometry | inhibition, % at 6.6 µM | 270 tested, 6% active;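 active = inhibition above 50%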
IgMXP3 autofluor = counter-screen for ABCG2 inhibitors: compound fluorescence in IgMXP3 cells. shares compounds with ABCG2 block. compound autofluorescence 488/530 nm, flow; active compounds read high. fluorescence at 6.6 µM. 270 tested, 30% active;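 active = fluorescence in ABCG2-expressing cells above the plate's control-well mean plus 3 SD, cut at about 15 in these data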
CCRF autofluor = CCRF-Adr autofluorescence flag for ABCB1 confirmation; shares compounds with ABCG2 block; CCRF-Adr cells, compound autofluorescence 488/530 nm, flow cytometry; active compounds read high; fluorescence at 6.6 µM; 270 tested, 30% active; AID 1483;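 active = fluorescence beyond the plate control mean plus 3 SD, with a fluorescence-to-maximum score over 2, cut at about 25 in these data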
Hits are given with their value. Hits are enriched below; roughly 0.95% of the tested compounds scored in any of these assays.

`CCOC(=O)c1cccc(NC(=O)c2cnc3ccccc3n2)c1` gave Arbovirus inh inactive, ABCG2 block 91, HSV replic up inactive, Furin inh inactive, ABCB1 block inactive, NCF1 inh inactive, ABCB1 confirm inactive, ABCG2 single pt 68, IgMXP3 autofluor inactive and CCRF autofluor inactive.
Screening OC(CNC1CCCC1)COCCOc1ccc(Br)cc1 (stereo not drawn) returned HSV replic up inactive, Furin inh inactive and NCF1 inh inactive.
O=[N+]([O-])c1ccc(-c2ccc(/C=N/Nc3nc(N4CCCC4)nc(N4CCCC4)n3)o2)cc1 was read as Arbovirus inh inactive, ABCG2 block inactive, HSV replic up inactive, Furin inh inactive, ABCB1 block inactive and NCF1 inh inactive.
Screening CCCCC(CCC(=O)NNC(=O)Cc1ccccc1)C(=O)O (stereo not drawn) returned Arbovirus inh inactive, ABCG2 block inactive, HSV replic up inactive, Furin inh inactive, ABCB1 block inactive and NCF1 inh inactive.
`COc1ccccc1C(=O)C1CCCN(C(=O)CSc2ccccn2)C1` (stereo not drawn) gave Arbovirus inh inactive, ABCG2 block inactive, HSV replic up inactive, Furin inh inactive, ABCB1 block inactive and NCF1 inh inactive.
`CCSc1nc2cc(OC)c(OC)cc2c(=O)n1CCc1ccccc1` gave Arbovirus inh inactive, ABCG2 block inactive, HSV replic up inactive, Furin inh inactive, ABCB1 block inactive, NCF1 inh inactive, ABCB1 confirm inactive, ABCG2 single pt inactive, IgMXP3 autofluor inactive and CCRF autofluor inactive.
`COc1ccc2cc(C(=O)OC(C)C)sc(=O)c2c1OC` gave Arbovirus inh inactive, ABCG2 block 87, HSV replic up inactive, Furin inh inactive, ABCB1 block inactive, NCF1 inh inactive, ABCB1 confirm inactive, ABCG2 single pt 60, IgMXP3 autofluor inactive and CCRF autofluor inactive.
For Cc1c(C(=O)Nc2ccc(F)cc2)c2ccccn2c1CCc1ccncc1 the results were Arbovirus inh inactive, ABCG2 block inactive, HSV replic up inconclusive, Furin inh inactive, ABCB1 block inactive, NCF1 inh inactive, ABCB1 confirm inactive, ABCG2 single pt inactive, IgMXP3 autofluor inactive and CCRF autofluor inactive.
Screening CCN1CCc2c(sc(NC(=S)NC(=O)c3ccco3)c2C(N)=O)C1 returned HSV replic up inconclusive, Furin inh inactive and NCF1 inh inactive.
Screening COc1ccccc1NC(=O)COc1ccc(/C=N/NC(=O)CSCc2ccc(Cl)cc2)cc1 returned Arbovirus inh inactive, ABCG2 block inactive, Furin inh inactive, ABCB1 block inactive and NCF1 inh inactive.
`COCCNC(=O)CSc1nc2cc(OC)c(OC)cc2c(=O)n1CCC1=CCCCC1` gave Arbovirus inh inactive, ABCG2 block 88, HSV replic up inactive, Furin inh inactive, ABCB1 block inactive, NCF1 inh inactive, ABCB1 confirm inactive, ABCG2 single pt inactive, IgMXP3 autofluor inactive and CCRF autofluor inactive.
`Cc1ccc(N(CCCCN2C(=O)c3ccccc3C2=O)C(=O)c2ccc(Cl)s2)cc1` gave Arbovirus inh inactive, ABCG2 block inactive, HSV replic up inactive, Furin inh inactive, ABCB1 block inactive, NCF1 inh inactive, ABCB1 confirm inactive, ABCG2 single pt inactive, IgMXP3 autofluor inactive and CCRF autofluor inactive.
Screening CCOC(=O)c1c(-c2ccc(C)cc2)csc1NC(=O)/C(C#N)=C/c1ccc(O)c(OC)c1 returned Arbovirus inh inactive, ABCG2 block 132, HSV replic up inconclusive, Furin inh inactive, ABCB1 block 117, NCF1 inh inactive, ABCB1 confirm inactive, ABCG2 single pt inactive, IgMXP3 autofluor 80 and CCRF autofluor 222.
